Measured values published in ChEMBL document CHEMBL4406809, “Design of balanced COX inhibitors based on anti-inflammatory and/or COX-2 inhibitory ascidian metabolites” (Eur J Med Chem, 2019).
The source made the active and inactive calls.

Tests used:
[1] = target: T1, Prostaglandin G/H synthase 1 (Ovis aries) (UniProt P05979); assay: Inhibition of ovine COX1 at 30 uM using arachidonic acid as substrate pretreated for 5 mins followed by substrate addition and measured after 2 mins by fluorescence based enzyme immunoassay
T1 sequence (whole entry): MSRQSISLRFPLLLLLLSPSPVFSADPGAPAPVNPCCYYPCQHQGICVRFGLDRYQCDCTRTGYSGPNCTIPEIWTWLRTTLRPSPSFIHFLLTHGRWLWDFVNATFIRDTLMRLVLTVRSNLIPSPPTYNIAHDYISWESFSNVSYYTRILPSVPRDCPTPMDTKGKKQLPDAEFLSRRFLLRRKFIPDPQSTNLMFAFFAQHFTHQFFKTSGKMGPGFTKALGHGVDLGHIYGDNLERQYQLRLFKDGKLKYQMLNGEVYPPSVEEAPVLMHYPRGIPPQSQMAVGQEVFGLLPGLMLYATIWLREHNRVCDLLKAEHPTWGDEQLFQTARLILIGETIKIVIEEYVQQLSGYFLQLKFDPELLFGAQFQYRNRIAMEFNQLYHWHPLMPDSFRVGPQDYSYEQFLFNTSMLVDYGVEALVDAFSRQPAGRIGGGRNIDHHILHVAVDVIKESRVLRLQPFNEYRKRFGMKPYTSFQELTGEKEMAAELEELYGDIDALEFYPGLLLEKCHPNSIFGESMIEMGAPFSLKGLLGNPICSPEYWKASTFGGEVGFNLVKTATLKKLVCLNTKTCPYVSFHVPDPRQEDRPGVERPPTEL

[2] = target: T2, Prostaglandin G/H synthase 2 (Homo sapiens) (UniProt P35354); assay: Inhibition of recombinant human COX2 at 30 uM using arachidonic acid as substrate pretreated for 5 mins followed by substrate addition and measured after 2 mins by fluorescence based enzyme immunoassay
T2 sequence (whole entry): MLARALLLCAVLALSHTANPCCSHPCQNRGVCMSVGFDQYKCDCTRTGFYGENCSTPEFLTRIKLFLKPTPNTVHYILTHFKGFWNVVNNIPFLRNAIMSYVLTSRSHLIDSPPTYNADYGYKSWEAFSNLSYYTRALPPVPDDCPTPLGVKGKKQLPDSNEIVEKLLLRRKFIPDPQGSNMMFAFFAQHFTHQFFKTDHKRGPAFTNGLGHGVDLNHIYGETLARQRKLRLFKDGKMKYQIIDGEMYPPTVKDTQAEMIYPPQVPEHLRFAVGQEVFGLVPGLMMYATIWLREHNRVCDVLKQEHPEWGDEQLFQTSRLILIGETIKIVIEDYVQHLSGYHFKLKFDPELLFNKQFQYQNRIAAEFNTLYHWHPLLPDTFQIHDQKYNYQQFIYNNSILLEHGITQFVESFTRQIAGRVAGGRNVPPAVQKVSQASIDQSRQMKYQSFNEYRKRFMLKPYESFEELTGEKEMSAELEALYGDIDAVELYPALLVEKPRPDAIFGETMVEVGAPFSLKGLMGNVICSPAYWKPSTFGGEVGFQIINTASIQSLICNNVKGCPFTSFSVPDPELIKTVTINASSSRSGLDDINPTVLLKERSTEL

RAW264.7 [3] = assay: Antiinflammatory activity against mouse RAW264.7 cells assessed as reduction in LPS-stimulated ROS production at 20 uM pretreated for 1 hrs followed by LPS addition and measured after 24 hrs by DCFH-DA dye based fluorescence assay; assay type: functional, cell-based
Procedure, shortened: (§1)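 RAW264.7 cells at about 1×10^4 cells/well, grown 12 h, pretreated 1 h, then LPS 1 μg/mL for 24 h. Loaded with DCFH-DA at 100 μM final in FBS-free medium, 30 min at 37°C. After washing, fluorescence read at Ex 485/Em 520 nm on a plate reader; confocal imaging done in parallel dishes.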

RAW264.7 [4] = assay: Cytotoxicity against mouse RAW264.7 cells assessed as reduction in cell viability up to 50 uM incubated of WST assay; assay type: cell-based
Procedure, shortened: (§2)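 Cells seeded at 1.0×10^4 cells/well, grown 12 h in DMEM with 10% FBS, then exposed 24 h to 10, 25 or 50 μM; medium-only controls. WST reagent added for 1 h at 37°C and absorbance read at 450 nm. Cells in exponential phase.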

[5] = Cytotoxicity against rat Ac2F cells assessed as reduction in cell viability up to 50 uM incubated of WST assay; assay type: cell-based; procedure, shortened: as §2
L929 = assay: Cytotoxicity against mouse L929 cells assessed as reduction in cell viability up to 50 uM incubated of WST assay; assay type: cell-based; procedure, shortened: as §2
RAW264.7 [6] = assay: Antiinflammatory activity against mouse RAW264.7 cells assessed as downregulation of LPS-stimulated iNOS protein expression pretreated for 1 hrs followed by LPS addition and measured after 24 hrs by Western blot analysis; assay type: functional, cell-based
Procedure, shortened: (§3)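 Cells treated at various concentrations, then cultured with or without LPS (1 µg/mL) for 24 h; dexamethasone 10 µM as positive control. Lysates taken in buffer with protease/phosphatase inhibitors and protein quantified by BCA. Equal protein run on 10% SDS-PAGE, transferred to PVDF, blocked in TBS-T/5% milk, then primary antibodies overnight at 4°C and HRP anti-rabbit secondary. Mean ± SD, n=3.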

RAW264.7 [7] = assay: Antiinflammatory activity against mouse RAW264.7 cells assessed as downregulation of LPS-stimulated COX2 protein expression pretreated for 1 hrs followed by LPS addition and measured after 24 hrs by Western blot analysis; assay type: functional, cell-based; procedure, shortened: as §3
RAW264.7 [8] = assay: Antiinflammatory activity against mouse RAW264.7 cells assessed as downregulation of LPS-stimulated iNOS protein expression at 20 uM pretreated for 1 hrs followed by LPS addition and measured after 24 hrs by Western blot analysis; assay type: functional, cell-based; procedure, shortened: as §3
RAW264.7 [9] = assay: Antiinflammatory activity against mouse RAW264.7 cells assessed as downregulation of LPS-stimulated COX2 protein expression at 20 uM pretreated for 1 hrs followed by LPS addition and measured after 24 hrs by Western blot analysis; assay type: functional, cell-based; procedure, shortened: as §3
RAW264.7 [10] = assay: Antiinflammatory activity against mouse RAW264.7 cells assessed as inhibition of LPS-stimulated NO production pretreated for 1 hrs followed by LPS addition and measured after 24 hrs by Griess reagent based assay; assay type: functional, cell-based
Procedure, shortened: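 RAW264.7 cells at about 1×10^4 cells/well, grown 12 h. Pretreated 1 h at 2.5, 5 or 10 μM, then LPS 25 ng/mL for 24 h. Supernatant mixed 1:1 with Griess reagent for 15 min at 37°C in the dark, A520 read. Nitrite quantified against 0–100 μM sodium nitrite standards.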

[11] = target: T3, Prostaglandin G/H synthase 2 (Mus musculus) (UniProt Q05769); assay: Inhibition of COX2 in mouse RAW264.7 cells assessed as decrease in LPS-stimulated PGE2 production pretreated for 1 hrs followed by LPS addition and measured after 24 hrs by sandwich ELISA; assay type: cell-based
T3 sequence (whole entry): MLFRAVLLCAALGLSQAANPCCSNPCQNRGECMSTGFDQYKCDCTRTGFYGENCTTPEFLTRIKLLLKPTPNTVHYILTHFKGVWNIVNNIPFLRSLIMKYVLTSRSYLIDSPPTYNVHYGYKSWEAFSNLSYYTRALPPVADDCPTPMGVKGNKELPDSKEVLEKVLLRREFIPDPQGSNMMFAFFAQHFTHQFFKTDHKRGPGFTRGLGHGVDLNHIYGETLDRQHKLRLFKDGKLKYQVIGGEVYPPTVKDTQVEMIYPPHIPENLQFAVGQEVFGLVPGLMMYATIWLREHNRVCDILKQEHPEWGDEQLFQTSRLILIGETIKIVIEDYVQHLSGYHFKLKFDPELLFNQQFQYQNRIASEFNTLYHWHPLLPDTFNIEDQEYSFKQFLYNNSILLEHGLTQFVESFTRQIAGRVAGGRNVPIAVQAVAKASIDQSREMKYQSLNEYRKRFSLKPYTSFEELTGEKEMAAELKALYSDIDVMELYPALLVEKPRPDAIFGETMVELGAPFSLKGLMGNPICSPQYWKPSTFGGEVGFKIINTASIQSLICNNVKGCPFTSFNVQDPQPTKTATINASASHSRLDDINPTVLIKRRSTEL
Procedure, shortened: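 RAW264.7 cells at about 1×10^4 cells/well, grown 12 h. Pretreated 1 h at 2.5, 5 or 10 μM, then stimulated with LPS 100 ng/mL for 24 h. PGE2 in the medium measured by PGE2 express ELISA, absorbance at 415 nm. Representative of three independent experiments.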

RAW264.7 [12] = assay: Antiinflammatory activity against mouse RAW264.7 cells assessed as decrease in LPS-stimulated TNFalpha production pretreated for 1 hrs followed by LPS addition and measured after 24 hrs by sandwich ELISA; assay type: functional, cell-based
RAW264.7 [13] = assay: Antiinflammatory activity against mouse RAW264.7 cells assessed as decrease in LPS-stimulated IL6 production pretreated for 1 hrs followed by LPS addition and measured after 24 hrs by sandwich ELISA; assay type: functional, cell-based
Procedure, shortened: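 RAW264.7 cells seeded at about 1×10^4 cells/well and grown 12 h. Pretreated 1 h with 2.5, 5 or 10 μM, then LPS 100 ng/mL added: 24 h for IL-6, 3 h for TNF-α. Cytokines in the medium quantified by sandwich ELISA, A450. Representative of three independent experiments.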

[14] = target: Transcription factor p65 (Mus musculus) (UniProt Q04207); assay: Inhibition of LPS-stimulated NFkappaB p65 nuclear translocation in mouse RAW264.7 cells retreated for 1 hrs followed by LPS addition and measured after 30 mins by Western blot analysis; assay type: cell-based
Transcription factor p65 (Mus musculus), sequence (Q04207 whole entry): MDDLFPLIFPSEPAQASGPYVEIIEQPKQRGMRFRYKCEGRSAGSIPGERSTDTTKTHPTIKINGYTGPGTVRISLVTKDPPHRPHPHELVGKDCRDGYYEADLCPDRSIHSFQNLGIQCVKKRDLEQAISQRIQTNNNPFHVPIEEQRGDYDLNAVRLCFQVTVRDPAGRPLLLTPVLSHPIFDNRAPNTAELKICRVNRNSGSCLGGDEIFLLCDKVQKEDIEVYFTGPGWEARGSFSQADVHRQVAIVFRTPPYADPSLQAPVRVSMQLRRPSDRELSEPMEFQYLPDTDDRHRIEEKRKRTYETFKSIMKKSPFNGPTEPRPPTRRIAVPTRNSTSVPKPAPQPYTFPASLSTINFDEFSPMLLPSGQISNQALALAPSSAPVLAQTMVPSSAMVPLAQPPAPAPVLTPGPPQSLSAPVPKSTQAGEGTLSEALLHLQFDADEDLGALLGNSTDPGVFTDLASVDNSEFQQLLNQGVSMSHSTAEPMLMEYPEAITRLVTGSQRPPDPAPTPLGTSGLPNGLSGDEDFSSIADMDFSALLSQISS

RAW264.7 [15] = assay: Antiinflammatory activity against mouse RAW264.7 cells assessed as reduction in LPS-stimulated ROS production pretreated for 1 hrs followed by LPS addition and measured after 24 hrs by DCFH-DA dye based fluorescence assay; assay type: functional, cell-based; procedure, shortened: as §1
[16] = target: T4, I-kappa-B kinase (Mus musculus) (UniProt Q60680+O88351+O88522); assay: Inhibition of LPS-stimulated IKK phosphorylation in mouse RAW264.7 cells at 5 to 20 uM pretreated for 1 hrs followed by LPS addition and measured after 30 mins by Western blot analysis; assay type: cell-based
[17] = target: T4, I-kappa-B kinase (Mus musculus); assay: Inhibition of LPS-stimulated IKK phosphorylation in mouse RAW264.7 cells assessed as decrease in IkappaBalpha phosphorylation level at 5 to 20 uM pretreated for 1 hrs followed by LPS addition and measured after 30 mins by Western blot analysis; assay type: cell-based
[18] = target: Transcription factor p65 (Mus musculus) (UniProt Q04207); assay: Inhibition of LPS-induced NFkappaB p65 nuclear translocation in mouse RAW264.7 cells at 20 uM preincubated for 1 hrs followed by LPS-stimulation and measured after 24 hrs by DAPI staining based confocal microscopic method; assay type: cell-based
RAW264.7 [19] = assay: Antiinflammatory activity against mouse RAW264.7 cells assessed as downregulation of LPS-stimulated iNOS protein expression at 10 uM pretreated for 1 hrs followed by LPS addition and measured after 24 hrs by Western blot analysis; assay type: functional, cell-based
Procedure, shortened: (§4)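 RAW264.7 macrophages (DMEM, 10% heat-inactivated FBS, 37 °C, 5% CO2) pretreated with compound, then cultured with or without LPS 1 µg/mL for 24 h. Lysates in buffer with protease/phosphatase inhibitors, BCA-normalised, 10% SDS-PAGE, PVDF transfer, milk/TBS-T block, primary antibody overnight at 4 °C, HRP anti-rabbit secondary, chemiluminescence. Dexamethasone 10 µM positive control; mean ± SD of three independent experiments.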

RAW264.7 [20] = assay: Antiinflammatory activity against mouse RAW264.7 cells assessed as downregulation of LPS-stimulated COX2 protein expression at 10 uM pretreated for 1 hrs followed by LPS addition and measured after 24 hrs by Western blot analysis; assay type: functional, cell-based; procedure, shortened: as §4

CCCCC/C=N/NC(=O)c1cn(Cc2ccc(Cl)cc2)c2ccccc12
active: inhibition [1] | inhibition [2]

O=C(N/N=C/c1ccco1)c1cn(Cc2ccc(Cl)cc2)c2ccccc12
active: inhibition [1] | inhibition [2]

O=C(O)Cc1ccccc1Nc1c(Cl)cccc1Cl
active: Activity (RAW264.7 [3])

N#Cc1ccc(/C=N/NC(=O)c2cn(Cc3ccc(Cl)cc3)c3ccccc23)cc1
active: Activity (RAW264.7 [6]) Dose-dependent effect | Activity (RAW264.7 [7]) Dose-dependent effect | Activity (RAW264.7 [8]) | Activity (RAW264.7 [9]) | inhibition (RAW264.7 [10]) Dose-dependent effect | inhibition [11] | Activity (RAW264.7 [12]) Dose-dependent effect | Activity (RAW264.7 [13]) Dose-dependent effect | inhibition [14] Dose-dependent effect | Activity (RAW264.7 [15]) Dose-dependent effect | Activity (RAW264.7 [3]) | inhibition [16] | inhibition [17] | inhibition [18] | inhibition [1] | inhibition [2]
Non-Toxic: Activity (RAW264.7 [4]) | Activity [5] | Activity (L929)

C[C@@H]1C[C@H]2[C@@H]3CCC4=CC(=O)C=C[C@]4(C)[C@@]3(F)[C@@H](O)C[C@]2(C)[C@@]1(O)C(=O)CO
active: Activity (RAW264.7 [19]) | Activity (RAW264.7 [20])
